From ChEMBL document CHEMBL1128605, “(1S,2S)-1-(4-hydroxyphenyl)-2-(4-hydroxy-4-phenylpiperidino)-1-propanol: a potent new neuroprotectant which blocks N-methyl-D-aspartate responses” (J Med Chem, 1995) come the findings set out here.

In assay [1] the test system is Rattus norvegicus. The assay is described as follows: In vivo inhibition of haloperidol-induced catalepsy in rat following s.c. administration. The format is functional. The following applies: sc.
The target in assay [2] is T1, Adrenergic receptor alpha-1 (Rattus norvegicus, UniProt P15823+P23944+P43140).
T1 sequence (P15823 whole entry): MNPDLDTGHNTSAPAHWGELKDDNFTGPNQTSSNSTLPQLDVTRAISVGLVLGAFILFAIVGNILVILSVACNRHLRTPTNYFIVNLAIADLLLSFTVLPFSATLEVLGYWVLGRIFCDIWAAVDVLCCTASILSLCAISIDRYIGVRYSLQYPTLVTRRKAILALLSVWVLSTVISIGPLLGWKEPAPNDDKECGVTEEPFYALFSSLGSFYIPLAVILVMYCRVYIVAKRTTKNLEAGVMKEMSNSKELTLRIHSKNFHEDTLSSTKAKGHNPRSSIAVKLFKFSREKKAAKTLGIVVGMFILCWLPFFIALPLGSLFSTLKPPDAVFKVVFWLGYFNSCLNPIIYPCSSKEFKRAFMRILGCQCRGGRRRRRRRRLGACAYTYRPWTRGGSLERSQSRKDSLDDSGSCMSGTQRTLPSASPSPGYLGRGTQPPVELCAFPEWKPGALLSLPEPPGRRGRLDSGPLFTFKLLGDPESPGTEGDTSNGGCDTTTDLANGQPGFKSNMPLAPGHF
T1 sequence (P23944 whole entry): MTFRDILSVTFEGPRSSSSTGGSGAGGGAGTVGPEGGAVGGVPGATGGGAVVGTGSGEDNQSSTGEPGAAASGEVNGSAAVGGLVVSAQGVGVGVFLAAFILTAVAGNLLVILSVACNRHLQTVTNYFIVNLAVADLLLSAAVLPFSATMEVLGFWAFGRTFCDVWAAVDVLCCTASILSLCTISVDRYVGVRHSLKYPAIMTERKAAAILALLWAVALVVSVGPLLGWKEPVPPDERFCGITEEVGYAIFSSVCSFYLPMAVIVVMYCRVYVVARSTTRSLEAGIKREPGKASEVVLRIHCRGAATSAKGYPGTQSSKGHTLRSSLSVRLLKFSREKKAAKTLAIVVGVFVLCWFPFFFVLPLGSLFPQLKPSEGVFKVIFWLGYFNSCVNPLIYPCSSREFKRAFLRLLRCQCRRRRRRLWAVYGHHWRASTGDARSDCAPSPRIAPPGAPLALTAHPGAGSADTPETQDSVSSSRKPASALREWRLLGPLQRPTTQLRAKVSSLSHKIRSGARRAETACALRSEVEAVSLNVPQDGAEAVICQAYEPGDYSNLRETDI
T1 sequence (P43140 whole entry): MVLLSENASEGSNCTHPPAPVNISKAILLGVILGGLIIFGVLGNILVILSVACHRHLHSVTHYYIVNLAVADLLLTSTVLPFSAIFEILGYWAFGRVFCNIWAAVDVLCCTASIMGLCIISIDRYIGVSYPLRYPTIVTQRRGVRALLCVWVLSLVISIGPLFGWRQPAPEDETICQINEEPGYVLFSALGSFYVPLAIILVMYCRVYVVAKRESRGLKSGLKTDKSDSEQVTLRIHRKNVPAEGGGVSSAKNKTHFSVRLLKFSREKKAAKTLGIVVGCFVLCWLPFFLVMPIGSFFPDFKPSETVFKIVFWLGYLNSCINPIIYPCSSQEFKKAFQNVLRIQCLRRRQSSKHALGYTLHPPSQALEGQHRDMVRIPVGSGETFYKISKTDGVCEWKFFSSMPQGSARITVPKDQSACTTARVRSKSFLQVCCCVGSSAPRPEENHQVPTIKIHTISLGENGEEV
The assay is described as follows: In vitro binding affinity against Alpha-1 adrenergic receptor using [3H]prazosin as radioligand. Format: protein assay.

The nature of assay [3]: In vivo inhibition of NMDA-stimulated fos induction in mouse following i.p. administration. The format is functional. The following applies: ip. The method, boiled down:
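Male CF-1 mice (20–25 g), 12 h light/dark, 22 °C. Compound in 50% poly(ethylene glycol) given ip 30 min before NMDA 75 mg/kg ip (subseizure dose). After 1 h: pentobarbital, paraformaldehyde perfusion, two 50 μm hippocampal coronal sections per brain. Sheep anti-Fos (1:1500) immunostaining by avidin–biotin method, glucose oxidase substrate. ED50 calculated against vehicle-only and NMDA-only sections.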

Another assay addresses Glutamate NMDA receptor. The assay is described as follows: In vitro inhibition of glutamate induced neuronal death in primary cultures of rat hippocampal neurons. The format is functional, tissue-based, Hippocampus.
The species named for assay [4] is Rattus norvegicus. The assay is described as follows: Selectivity between protection against glutamate-induced neuronal damage and alpha 1 adrenergic affinity; Not significant. The method, boiled down:
(§1)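 Selectivity index: ratio of α1 adrenergic affinity ([3H]prazosin binding IC50) to neuroprotection IC50 (inhibition of glutamate-induced death of primary rat hippocampal neurons).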

The species named for assay [5] is Rattus norvegicus. Put plainly: Selectivity between protection against glutamate-induced neuronal damage and alpha 1 adrenergic affinity. In short, it runs like this:
as §1

Activity calls are given as the source filed them. The rule behind the calls is not given here.

For orientation: ED50 means the dose at which the effect has come halfway, by size or by number of responders. The low end stands for an effect at a small dose, the high end for a need for a large dose. Usually IC50 stands for the concentration that inhibits the measured activity by half. For the compound `C[C@@H]([C@@H](O)c1ccc(O)cc1)N1CCC(O)(c2ccccc2)CC1` (stereo in doubt) [TRAXOPRODIL], the ED50 is 0.4 mg/kg in the assay with Rattus norvegicus [1] and 1 mg/kg in assay [3]. The same compound came in with an IC50 in assay [2] of 19520 nM.

In turn, `COC1(Cc2ccccc2)CCN([C@@H](C)[C@@H](O)c2ccc(O)cc2)CC1` displayed an IC50 on Glutamate NMDA receptor of more than 10000 nM. Also, the Selectivity ratio entry in the assay listed under Rattus norvegicus [4] was “inactive”.

With `C[C@@H]([C@@H](O)c1ccc(F)cc1)N1CCC(O)(c2ccccc2)CC1`, the figures for the IC50 (at Glutamate NMDA receptor; in assay [2]) were more than 1000 nM and 6900 nM, respectively. Besides, in the assay filed under Rattus norvegicus [4], the Selectivity ratio entry was “inactive”.

For `C[C@@H]([C@@H](O)c1ccc(Cl)cc1)N1CCC(O)(c2ccccc2)CC1`, the results for the IC50 (against Glutamate NMDA receptor; in assay [2]) were more than 1000 nM and 3133 nM, respectively. In the assay filed under Rattus norvegicus [4], the Selectivity ratio entry was “inactive”.

On to `C[C@@H]([C@@H](O)c1ccc(O)cc1)N1CCN(C(=O)c2ccccc2)CC1`, for which the IC50 (against Glutamate NMDA receptor; in assay [2]) was more than 10000 nM each time. Also, the Selectivity ratio entry in the assay filed under Rattus norvegicus [4] is “inactive”.

With `CC[C@@H]([C@@H](O)c1ccc(O)cc1)N1CCC(O)(Cc2ccccc2)CC1`, the IC50 against Glutamate NMDA receptor was 68 nM; in assay [2], more than 10000 nM. In the assay listed under Rattus norvegicus [5], the Selectivity ratio is more than 147.

For `C[C@@H]([C@@H](O)c1ccc(O)cc1)N1CCC(O)(c2ccc(F)cc2)CC1`, the IC50 against Glutamate NMDA receptor was 4 nM; in assay [2], 2700 nM. Also, the Selectivity ratio in the assay listed under Rattus norvegicus [5] was 675.

Turning to `C[C@@H]([C@@H](O)c1ccc(O)cc1)N1CCC(O)(c2ccccc2)CC1` (stereo in doubt; 10) [TRAXOPRODIL], the IC50 in assay [2] is listed as 5700 nM.

Turning to `C[C@@H]([C@@H](O)c1ccc(O)cc1)N1CCC(O)(Cc2ccccc2)CC1`, in assay [2], the IC50 is reported as more than 10000 nM. Moreover, the Selectivity ratio in the assay listed under Rattus norvegicus [5] was more than 172.

Regarding `Cc1ccc(C2(O)CCN([C@@H](C)[C@@H](O)c3ccc(O)cc3)CC2)cc1`, the IC50 at Glutamate NMDA receptor amounted to 2.7 nM; in assay [2], 2166 nM. Also, in the assay filed under Rattus norvegicus [5], the Selectivity ratio turned out to be 1080.

`Oc1ccc(C(O)CN2CCC(O)(Cc3ccccc3)CC2)cc1` (stereo not given): the IC50 at Glutamate NMDA receptor was 63 nM; in assay [2], more than 10000 nM. Moreover, in the assay filed under Rattus norvegicus [5], the Selectivity ratio is more than 158.

Consider `C[C@@H]([C@@H](O)c1ccc(O)cc1)N1CCC(O)(CCCc2ccccc2)CC1`, for which the figures for the IC50 (against Glutamate NMDA receptor; in assay [2]) were 15.7 nM and 2350 nM, respectively. In addition, in the assay listed under Rattus norvegicus [5], the Selectivity ratio came to 150.

For `CCC[C@@H]([C@@H](O)c1ccc(O)cc1)N1CCC(O)(Cc2ccccc2)CC1`, the IC50 in assay [2] is more than 10000 nM. The Selectivity ratio in the assay listed under Rattus norvegicus [5] amounted to 7.7.

Turning to `C[C@@H]([C@@H](O)c1ccc(O)cc1)N1CCN(Cc2ccccc2)CC1`, in the assay filed under Rattus norvegicus [4], the Selectivity ratio entry was “inactive”.

`C[C@@H]([C@@H](O)c1ccc(O)cc1)N1CCC(O)(c2ccc(Cl)cc2)CC1`: the IC50 on Glutamate NMDA receptor is 2 nM; in assay [2], 1480 nM. For the same compound, the Selectivity ratio in the assay listed under Rattus norvegicus [5] came out at 740.

In the case of `C[C@@H]([C@@H](O)c1ccc(O)cc1)N1CCC(O)(CCc2ccccc2)CC1`, the IC50 against Glutamate NMDA receptor was 1.3 nM; in assay [2] it was 137 nM. Also, the Selectivity ratio in the assay filed under Rattus norvegicus [5] was 105.

`C[C@@H]([C@@H](O)c1ccc(O)cc1)N1CCC(O)(CCCCc2ccccc2)CC1`: the IC50 on Glutamate NMDA receptor worked out at 1000 nM; in assay [2], 2300 nM. Besides, the Selectivity ratio in the assay listed under Rattus norvegicus [5] turned out to be 2.3.

As to `C[C@H]([C@H](O)c1ccc(O)cc1)N1CCC(O)(c2ccccc2)CC1`, the ED50 in the assay with Rattus norvegicus [1] came out at 0.5 mg/kg; in assay [3] it was 5 mg/kg. In assay [2], the IC50 came out at 8450 nM.

As to `C[C@@H]([C@@H](O)c1ccccc1)N1CCC(O)(c2ccccc2)CC1`, the IC50 against Glutamate NMDA receptor was more than 1000 nM; in assay [2] it was more than 10000 nM. For the same compound, in the assay listed under Rattus norvegicus [4], the Selectivity ratio result was “inactive”.
